Assay results taken from PMC10373466 (ACS Omega, 2023).
“And” between values parts separate entries of the source, which are not always exact repeats. Equal values may be shown once.

Experiments:
hAChE = hAChE (Homo sapiens, UniProt P22303); assay: In vitro AChE inhibition assay; format: biochemical; settings: for IC50: in vitro AChE inhibition IC50 ± SD, Ellman method, n = 3
hBuChE = hBuChE (Homo sapiens, UniProt P06276); assay: In vitro BuChE inhibition assay; format: biochemical; settings: for IC50: BuChE IC50 ± SD, modified Ellman method
BACE-1 = BACE-1 (Homo sapiens, UniProt P56817); assay: β-Secretase inhibition assay; format: biochemical; settings: BACE-1 IC50 ± SD
hMAO-B = target: T1, hMAO-B (Homo sapiens, UniProt P27338); assay: biochemical; format: biochemical
T1 sequence (P27338 1-520): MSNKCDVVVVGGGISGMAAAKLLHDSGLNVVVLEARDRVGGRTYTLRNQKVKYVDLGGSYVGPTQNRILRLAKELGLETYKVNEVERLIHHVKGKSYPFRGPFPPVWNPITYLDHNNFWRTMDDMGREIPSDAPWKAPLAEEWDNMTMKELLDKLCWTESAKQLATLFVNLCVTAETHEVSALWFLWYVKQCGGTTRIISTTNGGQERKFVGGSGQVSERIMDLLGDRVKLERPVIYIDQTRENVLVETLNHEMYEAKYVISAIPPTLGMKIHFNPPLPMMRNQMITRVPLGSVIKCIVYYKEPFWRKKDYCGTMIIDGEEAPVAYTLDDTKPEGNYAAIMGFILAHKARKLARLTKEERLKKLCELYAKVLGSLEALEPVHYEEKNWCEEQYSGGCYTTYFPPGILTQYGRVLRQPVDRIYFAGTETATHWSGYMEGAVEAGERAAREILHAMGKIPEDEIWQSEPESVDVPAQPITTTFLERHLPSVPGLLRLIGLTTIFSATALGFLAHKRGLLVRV

Aβ1–42 = Aβ1–42 (Homo sapiens, UniProt P05067); assay: Self-induced Aβ1–42 aggregation inhibition; format: biochemical; settings: for IC50: Aβ1–42 aggregation inhibition IC50, self-induced aggregation; for inhibition at 10 µM: read-out: Aβ1–42 (% inhibition at 10 μM)
[1] = Total antioxidant capacity; settings: Trolox TAC value = 1.00
[2] = In vitro neurotoxicity MTT assay; format: cell-based; settings: human, SH-SY5Y neuroblastoma cells
[3] = Metal chelation assay, UV–vis spectroscopy; format: physicochemical; settings: compound 30 μM, FeSO4 30 μM, ethanol
Method in brief: (§1)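 Test compound and metal salt (CuSO4, ZnSO4 or FeSO4) mixed in ethanol, both at 30 μM final, and incubated 30 min at room temperature. UV-vis spectra were recorded from 200 to 600 nm for the compound alone, the metal alone and the mixture. Spectra of metal alone and compound alone were subtracted from the mixture spectrum to give the difference spectrum attributed to complex formation.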

[4] = Metal chelation assay, UV–vis spectroscopy; format: physicochemical; settings: compound 30 μM, CuSO4 30 μM, ethanol
Method in brief: as §1

[5] = Metal chelation assay, UV–vis spectroscopy; format: physicochemical; settings: compound 30 μM, ZnSO4 30 μM, ethanol
Method in brief: as §1

[6] = In vitro hepatotoxicity MTT assay; settings: human
HepG2 cell line = assay: In vitro hepatotoxicity MTT assay; settings: ratio of hepatotoxicity IC50 to AChE IC50

BACE-1, sequence (P56817 46-501): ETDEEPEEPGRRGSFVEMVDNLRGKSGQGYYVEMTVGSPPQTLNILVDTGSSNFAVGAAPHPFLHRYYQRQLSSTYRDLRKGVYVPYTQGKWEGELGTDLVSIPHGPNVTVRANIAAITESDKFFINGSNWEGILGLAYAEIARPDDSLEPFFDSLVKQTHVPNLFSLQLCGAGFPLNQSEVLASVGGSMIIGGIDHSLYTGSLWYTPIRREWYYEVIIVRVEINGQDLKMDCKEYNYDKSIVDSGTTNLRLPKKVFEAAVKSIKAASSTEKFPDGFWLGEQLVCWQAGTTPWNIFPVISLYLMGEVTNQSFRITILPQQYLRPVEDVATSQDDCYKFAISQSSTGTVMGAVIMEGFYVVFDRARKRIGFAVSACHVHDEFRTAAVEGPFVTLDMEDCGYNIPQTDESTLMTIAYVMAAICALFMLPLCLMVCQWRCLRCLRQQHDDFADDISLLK
hAChE, sequence (P22303 32-614): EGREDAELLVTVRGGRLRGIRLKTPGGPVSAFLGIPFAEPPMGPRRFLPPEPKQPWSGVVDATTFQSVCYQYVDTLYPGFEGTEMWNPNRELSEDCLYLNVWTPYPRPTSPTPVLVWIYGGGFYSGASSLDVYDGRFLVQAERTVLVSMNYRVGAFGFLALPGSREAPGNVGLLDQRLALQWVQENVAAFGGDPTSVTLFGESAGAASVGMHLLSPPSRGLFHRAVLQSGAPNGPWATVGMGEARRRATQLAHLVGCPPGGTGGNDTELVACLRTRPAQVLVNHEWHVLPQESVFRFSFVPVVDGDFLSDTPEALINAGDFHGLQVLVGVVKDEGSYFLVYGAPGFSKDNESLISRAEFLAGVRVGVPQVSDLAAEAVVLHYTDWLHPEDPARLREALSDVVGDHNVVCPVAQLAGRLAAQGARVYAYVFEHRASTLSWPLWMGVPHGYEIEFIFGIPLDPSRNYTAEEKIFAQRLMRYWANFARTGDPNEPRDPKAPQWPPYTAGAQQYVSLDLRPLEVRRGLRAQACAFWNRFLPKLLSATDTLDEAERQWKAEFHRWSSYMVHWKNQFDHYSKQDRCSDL
Aβ1–42, sequence (P05067 672-713): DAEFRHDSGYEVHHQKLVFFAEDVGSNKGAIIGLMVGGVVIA
hBuChE, sequence (P06276 29-602): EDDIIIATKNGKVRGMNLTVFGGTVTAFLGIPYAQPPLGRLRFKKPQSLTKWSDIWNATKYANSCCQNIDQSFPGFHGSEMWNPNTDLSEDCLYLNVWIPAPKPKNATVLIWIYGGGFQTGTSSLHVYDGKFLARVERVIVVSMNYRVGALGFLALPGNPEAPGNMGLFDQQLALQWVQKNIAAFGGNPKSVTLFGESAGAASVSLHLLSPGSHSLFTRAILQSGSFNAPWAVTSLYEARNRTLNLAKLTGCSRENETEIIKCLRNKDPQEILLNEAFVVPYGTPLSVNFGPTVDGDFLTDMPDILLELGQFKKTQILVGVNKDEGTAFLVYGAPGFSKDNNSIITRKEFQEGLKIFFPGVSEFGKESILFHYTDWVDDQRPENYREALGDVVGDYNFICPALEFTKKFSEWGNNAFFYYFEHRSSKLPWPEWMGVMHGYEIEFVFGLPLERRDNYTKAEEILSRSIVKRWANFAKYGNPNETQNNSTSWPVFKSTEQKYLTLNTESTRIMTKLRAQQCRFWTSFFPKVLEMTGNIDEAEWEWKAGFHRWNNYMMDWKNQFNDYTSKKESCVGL

SMILES | AChE SI (selectivity index) = IC50 of BuChE/IC50 of AChE (hAChE) | IC50 (hAChE) [µM] | BuChE SI (selectivity index) = IC50 of AChE/IC50 of BuChE (hBuChE) | IC50 (hBuChE) | IC50 (BACE-1) [µM] | IC50 (hMAO-B) [µM] | IC50 (Aβ1–42) [µM] | inhibition at 10 µM (Aβ1–42) [%] | total antioxidant capacity (Trolox equivalent) [1] | IC50 [2] [µM] | UV–vis spectral change on addition of FeSO4 (metal chelation) [3] | UV–vis spectral change on addition of CuSO4 (metal chelation) [4] | UV–vis spectral change on addition of ZnSO4 (metal chelation) [5] | IC50 at 24 h [6] [µM] | safety index ratio (SI) (HepG2 cell line) | fold more active than rivastigmine (BuChE inhibition) (hBuChE) [fold] | times better than iproniazid (MAO-B inhibition) (hMAO-B) [times]
Nc1c2c(nc3c1C(c1cccc([N+](=O)[O-])c1)c1ccc(OS(=O)(=O)c4ccc(F)cc4)cc1O3)CCCC2 (stereo not drawn) [4c, 11-Amino-12-(3-nitrophenyl)-7,9,10,12-tetrahydro-8H-chromeno[2,3-b]quinolin-3-yl-4-fluorobenzenesulfonate] | 1.11 | 0.62 ± 0.03 | 0.90 | 0.69 ± 0.041 µM | 2.68 ± 0.123 | 8.04 ± 0.27 | 4.28 ± 0.17 | 47 | 0.80 ± 0.032 μmol of Trolox equivalent/μmol tested compound | 27.9 ± 1.24 | extraordinary hyperchromic shifts | extraordinary hyperchromic shifts | extraordinary hyperchromic shifts | 78.3 ± 3.6 | 125.26 | – | –
Cc1ccc(S(=O)(=O)Oc2ccc3c(c2)Oc2nc4c(c(N)c2C3c2ccc(Cl)c(Cl)c2)CCCC4)cc1 (stereo not drawn) [4n, 11-Amino-12-(3,4-dichlorophenyl)-7,9,10,12-tetrahydro-8H-chromeno[2,3-b]quinolin-3-yl-4-methylbenzenesulfonate] | 0.38 | 0.47 ± 0.02 | 2.59 | 0.18 ± 0.011 µM | 0.25 ± 0.011 | 3.73 ± 0.13 | 17.4 ± 0.68 | 40 | 0.66 ± 0.026 μmol of Trolox equivalent/μmol tested compound | 91.7 ± 4.06 | remarkable hyperchromic effect | remarkable hyperchromic effect | remarkable hyperchromic effect | 67.4 ± 3.3 | 141.53 | ~4 | ~2
Nc1c2c(nc3c1C(c1cccc([N+](=O)[O-])c1)c1ccc(OCC(=O)c4ccc(Cl)cc4)cc1O3)CCCC2 (stereo not drawn) [5c, 2-[11-Amino-12-(3-nitrophenyl)-7,9,10,12-tetrahydro-8H-chromeno[2,3-b]quinolin-3-yl]oxy-1-(4-chlorophenyl)ethan-1-one] | 0.19 | 0.44 ± 0.02 | 5.37 | 0.082 µM and 0.08 µM | 0.38 ± 0.017 | 5.15 ± 0.17 | 2.85 ± 0.11 | 59 | 0.88 ± 0.034 μmol of Trolox equivalent/μmol tested compound | 36.3 ± 1.43 | noteworthy hyperchromic effect | noteworthy hyperchromic effect | slight hyperchromic effect | 188 ± 6.9 | 427.73 | 10 | –
